Laboratory results from ChEMBL document CHEMBL3585276, “Topoisomerase I and II inhibitory activity, cytotoxicity, and structure-activity relationship study of dihydroxylated 2,6-diphenyl-4-aryl pyridines” (Bioorg Med Chem, 2015).

Molecular target: T1, DNA topoisomerase 1 (Homo sapiens) (UniProt P11387)
T1 sequence (whole entry): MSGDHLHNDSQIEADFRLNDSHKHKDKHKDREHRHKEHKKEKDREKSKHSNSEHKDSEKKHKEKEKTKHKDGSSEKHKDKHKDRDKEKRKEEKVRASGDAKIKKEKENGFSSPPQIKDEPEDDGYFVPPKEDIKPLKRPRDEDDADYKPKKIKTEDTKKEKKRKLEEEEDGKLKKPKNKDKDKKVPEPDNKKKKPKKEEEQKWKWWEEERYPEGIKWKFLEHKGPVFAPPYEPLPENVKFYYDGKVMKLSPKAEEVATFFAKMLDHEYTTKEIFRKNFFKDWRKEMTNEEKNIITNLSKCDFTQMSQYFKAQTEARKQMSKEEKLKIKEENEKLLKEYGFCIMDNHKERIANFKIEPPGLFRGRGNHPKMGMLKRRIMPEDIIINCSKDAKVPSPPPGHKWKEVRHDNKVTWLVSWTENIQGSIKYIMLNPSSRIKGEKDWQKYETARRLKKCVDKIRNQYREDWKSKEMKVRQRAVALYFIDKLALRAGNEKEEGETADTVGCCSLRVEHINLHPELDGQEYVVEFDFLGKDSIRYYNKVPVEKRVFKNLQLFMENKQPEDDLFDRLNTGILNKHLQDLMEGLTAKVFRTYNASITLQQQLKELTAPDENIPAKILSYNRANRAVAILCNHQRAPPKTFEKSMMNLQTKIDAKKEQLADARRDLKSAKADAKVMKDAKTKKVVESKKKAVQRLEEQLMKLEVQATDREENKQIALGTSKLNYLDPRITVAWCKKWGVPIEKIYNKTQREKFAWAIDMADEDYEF
Assay: Inhibition of recombinant human DNA topoisomerase-1 assessed as relaxation of supercoiled DNA pBR322 at 100 uM after 30 mins by agarose gel electrophoresis relative to control
Details: not given
Outline: (§1)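 Relaxation assay with 100 ng pBR322 plasmid DNA and 1 unit recombinant human topo I. Buffer was 10 mM Tris–HCl pH 7.9, 150 mM NaCl, 0.1% BSA, 1 mM spermidine and 5% glycerol, incubated 37 °C for 30 min with or without compound. Products were run on a 1% agarose gel in TAE at 15 V for 7 h and stained with ethidium bromide (0.5 µg/mL) for 30 min.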

Row | Compound | inhibition
1 | Oc1ccc(-c2cc(-c3ccco3)cc(-c3ccc(O)cc3)n2)cc1 | 100%
2 | Oc1ccc(-c2cc(-c3ccoc3)cc(-c3cccc(O)c3)n2)cc1 | 37.4%
3 | Oc1cccc(-c2cc(-c3cccnc3)cc(-c3ccccc3O)n2)c1 | 1.9%
4 | Oc1ccc(-c2cc(-c3ccoc3)cc(-c3ccccc3O)n2)cc1 | 30.1%
5 | Oc1cccc(-c2cc(-c3ccco3)cc(-c3cccc(O)c3)n2)c1 | 97.8%
6 | Oc1ccc(-c2cc(-c3ccco3)cc(-c3cccc(O)c3)n2)cc1 | 100%
7 | Oc1cccc(-c2cc(-c3ccccn3)cc(-c3ccccc3O)n2)c1 | 35.4%

Second part, the molecule after the results:

Row | inhibition | Compound
8 | 85.7% | Oc1ccc(-c2cc(-c3cccs3)cc(-c3cccc(O)c3)n2)cc1
9 | 83% | Oc1ccc(-c2cc(-c3ccco3)cc(-c3ccccc3O)n2)cc1
10 | 72.2% | Oc1ccc(-c2cc(-c3cccs3)cc(-c3ccccc3O)n2)cc1

Molecular target: T1, DNA topoisomerase 1 (Homo sapiens)
Assay: Inhibition of recombinant human DNA topoisomerase-1 assessed as relaxation of supercoiled DNA pBR322 at 20 uM after 30 mins by agarose gel electrophoresis relative to control
Details: not given
Outline: as §1

Row | Compound | inhibition
11 | Oc1ccc(-c2cc(-c3ccco3)cc(-c3ccc(O)cc3)n2)cc1 | 0%
12 | Oc1ccc(-c2cc(-c3ccoc3)cc(-c3cccc(O)c3)n2)cc1 | 1.3%
13 | Oc1cccc(-c2cc(-c3cccnc3)cc(-c3ccccc3O)n2)c1 | 0%
14 | Oc1ccc(-c2cc(-c3ccoc3)cc(-c3ccccc3O)n2)cc1 | 3.9%
15 | Oc1cccc(-c2cc(-c3ccco3)cc(-c3cccc(O)c3)n2)c1 | 0%
16 | Oc1ccc(-c2cc(-c3ccco3)cc(-c3cccc(O)c3)n2)cc1 | 1.5%
17 | Oc1cccc(-c2cc(-c3ccccn3)cc(-c3ccccc3O)n2)c1 | 0.1%

Results, then the molecule that gave them:

Row | inhibition | Compound
18 | 1.1% | Oc1ccc(-c2cc(-c3cccs3)cc(-c3cccc(O)c3)n2)cc1
19 | 0% | Oc1ccc(-c2cc(-c3ccco3)cc(-c3ccccc3O)n2)cc1
20 | 2% | Oc1ccc(-c2cc(-c3cccs3)cc(-c3ccccc3O)n2)cc1

Molecular target: DNA topoisomerase 2-alpha (Homo sapiens) (UniProt P11388)
Sequence (P11388 whole entry): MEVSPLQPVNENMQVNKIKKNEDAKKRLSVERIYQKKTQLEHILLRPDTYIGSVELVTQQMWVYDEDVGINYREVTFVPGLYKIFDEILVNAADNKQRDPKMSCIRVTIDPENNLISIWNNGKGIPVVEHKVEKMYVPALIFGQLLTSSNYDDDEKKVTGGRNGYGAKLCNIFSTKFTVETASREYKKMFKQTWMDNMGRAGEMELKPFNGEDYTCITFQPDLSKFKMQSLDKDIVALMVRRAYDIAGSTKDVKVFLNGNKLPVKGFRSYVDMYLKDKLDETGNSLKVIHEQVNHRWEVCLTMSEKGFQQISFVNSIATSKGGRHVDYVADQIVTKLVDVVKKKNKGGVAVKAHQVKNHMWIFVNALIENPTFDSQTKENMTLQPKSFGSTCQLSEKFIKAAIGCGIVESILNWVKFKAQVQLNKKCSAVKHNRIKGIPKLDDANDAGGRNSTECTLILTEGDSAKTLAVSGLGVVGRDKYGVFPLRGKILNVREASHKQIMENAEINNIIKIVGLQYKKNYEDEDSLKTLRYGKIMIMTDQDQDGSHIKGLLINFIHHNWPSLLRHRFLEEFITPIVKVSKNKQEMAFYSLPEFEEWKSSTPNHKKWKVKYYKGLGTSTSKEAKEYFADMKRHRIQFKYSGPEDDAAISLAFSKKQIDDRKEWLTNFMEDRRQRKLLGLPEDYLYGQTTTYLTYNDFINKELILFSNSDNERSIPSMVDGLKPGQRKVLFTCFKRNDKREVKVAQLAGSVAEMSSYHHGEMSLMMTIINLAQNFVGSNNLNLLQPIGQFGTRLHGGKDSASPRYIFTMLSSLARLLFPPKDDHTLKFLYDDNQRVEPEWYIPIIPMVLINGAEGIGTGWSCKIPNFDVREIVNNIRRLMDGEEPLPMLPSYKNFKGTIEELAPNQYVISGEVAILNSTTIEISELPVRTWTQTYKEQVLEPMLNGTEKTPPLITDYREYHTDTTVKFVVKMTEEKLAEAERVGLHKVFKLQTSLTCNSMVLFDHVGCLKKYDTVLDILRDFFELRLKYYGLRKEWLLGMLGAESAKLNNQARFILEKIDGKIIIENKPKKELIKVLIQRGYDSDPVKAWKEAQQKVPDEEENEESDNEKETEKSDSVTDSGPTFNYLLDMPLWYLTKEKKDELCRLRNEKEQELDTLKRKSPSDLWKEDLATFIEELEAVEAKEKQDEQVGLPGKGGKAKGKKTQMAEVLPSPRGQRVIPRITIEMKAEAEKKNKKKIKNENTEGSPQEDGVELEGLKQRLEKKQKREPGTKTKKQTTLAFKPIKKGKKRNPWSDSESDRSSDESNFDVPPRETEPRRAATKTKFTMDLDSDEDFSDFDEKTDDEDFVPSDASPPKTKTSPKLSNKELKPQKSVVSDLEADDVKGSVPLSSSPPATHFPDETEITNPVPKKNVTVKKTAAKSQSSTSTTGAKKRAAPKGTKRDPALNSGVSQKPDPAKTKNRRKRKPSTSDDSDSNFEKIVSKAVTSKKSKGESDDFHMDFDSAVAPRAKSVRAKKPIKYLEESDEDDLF
Assay: Inhibition of recombinant human DNA topoisomerase-2alpha using supercoiled pBR322 plasmid DNA as substrate at 100 uM after 30 mins by agarose gel electrophoresis relative to control
Details: not given
Outline: (§2)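 200 ng supercoiled pBR322 with 1 unit human topo II, incubated 30 min at 30 °C with or without compound in 10 mM Tris–HCl pH 7.9, 50 mM NaCl, 5 mM MgCl2, 1 mM EDTA, 1 mM ATP and 15 µg/mL BSA. Reaction was stopped with 7 mM EDTA and run on 1% agarose in TAE at 25 V. Gel was stained with ethidium bromide, visualized under UV, and supercoiled DNA quantitated densitometrically.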

Row | Compound | inhibition
21 | Oc1ccc(-c2cc(-c3ccco3)cc(-c3ccc(O)cc3)n2)cc1 | 92.3%
22 | Oc1ccc(-c2cc(-c3ccoc3)cc(-c3cccc(O)c3)n2)cc1 | 95%
23 | Oc1cccc(-c2cc(-c3cccnc3)cc(-c3ccccc3O)n2)c1 | 55.2%
24 | Oc1ccc(-c2cc(-c3ccoc3)cc(-c3ccccc3O)n2)cc1 | 69.3%
25 | Oc1cccc(-c2cc(-c3ccco3)cc(-c3cccc(O)c3)n2)c1 | 88.2%
26 | Oc1ccc(-c2cc(-c3ccco3)cc(-c3cccc(O)c3)n2)cc1 | 92.8%
27 | Oc1cccc(-c2cc(-c3ccccn3)cc(-c3ccccc3O)n2)c1 | 62.5%

The remaining lines, values ahead:

Row | inhibition | Compound
28 | 88.6% | Oc1ccc(-c2cc(-c3cccs3)cc(-c3cccc(O)c3)n2)cc1
29 | 84.8% | Oc1ccc(-c2cc(-c3ccco3)cc(-c3ccccc3O)n2)cc1
30 | 76.4% | Oc1ccc(-c2cc(-c3cccs3)cc(-c3ccccc3O)n2)cc1

Molecular target: DNA topoisomerase 2-alpha (Homo sapiens) (UniProt P11388)
Assay: Inhibition of recombinant human DNA topoisomerase-2alpha using supercoiled pBR322 plasmid DNA as substrate at 20 uM after 30 mins by agarose gel electrophoresis relative to control
Details: not given
Outline: as §2

Row | Compound | inhibition
31 | Oc1ccc(-c2cc(-c3ccco3)cc(-c3ccc(O)cc3)n2)cc1 | 48.4%
32 | Oc1ccc(-c2cc(-c3ccoc3)cc(-c3cccc(O)c3)n2)cc1 | 19.7%
33 | Oc1cccc(-c2cc(-c3cccnc3)cc(-c3ccccc3O)n2)c1 | 8.1%
34 | Oc1ccc(-c2cc(-c3ccoc3)cc(-c3ccccc3O)n2)cc1 | 12.8%
35 | Oc1cccc(-c2cc(-c3ccco3)cc(-c3cccc(O)c3)n2)c1 | 20.6%
36 | Oc1ccc(-c2cc(-c3ccco3)cc(-c3cccc(O)c3)n2)cc1 | 21.8%
37 | Oc1cccc(-c2cc(-c3ccccn3)cc(-c3ccccc3O)n2)c1 | 1.5%

Results, then the molecule that gave them:

Row | inhibition | Compound
38 | 21.5% | Oc1ccc(-c2cc(-c3cccs3)cc(-c3cccc(O)c3)n2)cc1
39 | 13.6% | Oc1ccc(-c2cc(-c3ccco3)cc(-c3ccccc3O)n2)cc1
40 | 30.2% | Oc1ccc(-c2cc(-c3cccs3)cc(-c3ccccc3O)n2)cc1

Tested on: DU-145
Assay: Cytotoxicity against human DU145 cells measured on day 4 by CCK8 assay
Type: functional, cell-based
Details: DU-145, 96 h
Outline: (§3)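 Cells seeded at […], grown overnight in medium with 10% FBS at 37 °C under 5% CO2. On day 2 they were serum-starved 4 h, then exposed to graded compound concentrations. On day 4 CCK-8 was added for a further 4 h and absorbance read at 450 nm. IC50 came from a four-parameter logistic fit, mean ± SD of three experiments in triplicate.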

Row | Compound | IC50
41 | Oc1ccc(-c2cc(-c3ccco3)cc(-c3ccc(O)cc3)n2)cc1 | > 50 µM
42 | Oc1ccc(-c2cc(-c3cccs3)cc(-c3cccc(O)c3)n2)cc1 | 1.89 µM
43 | Oc1ccc(-c2cc(-c3ccco3)cc(-c3ccccc3O)n2)cc1 | > 50 µM
44 | Oc1ccc(-c2cc(-c3cccs3)cc(-c3ccccc3O)n2)cc1 | > 50 µM
45 | Oc1ccc(-c2cc(-c3ccoc3)cc(-c3cccc(O)c3)n2)cc1 | 2.7 µM
46 | Oc1cccc(-c2cc(-c3cccnc3)cc(-c3ccccc3O)n2)c1 | 5.58 µM
47 | Oc1ccc(-c2cc(-c3ccoc3)cc(-c3ccccc3O)n2)cc1 | 28 µM
48 | Oc1cccc(-c2cc(-c3ccco3)cc(-c3cccc(O)c3)n2)c1 | 2.15 µM
49 | Oc1ccc(-c2cc(-c3ccco3)cc(-c3cccc(O)c3)n2)cc1 | 2.07 µM
50 | Oc1cccc(-c2cc(-c3ccccn3)cc(-c3ccccc3O)n2)c1 | 17.1 µM

Tested on: HCT-15
Assay: Cytotoxicity against human HCT15 cells measured on day 4 by CCK8 assay
Type: functional, cell-based
Details: HCT-15, 96 h
Outline: as §3

Row | Compound | IC50
51 | Oc1ccc(-c2cc(-c3ccco3)cc(-c3ccc(O)cc3)n2)cc1 | 14 µM
52 | Oc1ccc(-c2cc(-c3cccs3)cc(-c3cccc(O)c3)n2)cc1 | 1.77 µM
53 | Oc1ccc(-c2cc(-c3ccco3)cc(-c3ccccc3O)n2)cc1 | > 50 µM
54 | Oc1ccc(-c2cc(-c3cccs3)cc(-c3ccccc3O)n2)cc1 | > 50 µM
55 | Oc1ccc(-c2cc(-c3ccoc3)cc(-c3cccc(O)c3)n2)cc1 | 0.93 µM
56 | Oc1cccc(-c2cc(-c3cccnc3)cc(-c3ccccc3O)n2)c1 | 8.28 µM
57 | Oc1ccc(-c2cc(-c3ccoc3)cc(-c3ccccc3O)n2)cc1 | > 50 µM
58 | Oc1cccc(-c2cc(-c3ccco3)cc(-c3cccc(O)c3)n2)c1 | 1.89 µM
59 | Oc1ccc(-c2cc(-c3ccco3)cc(-c3cccc(O)c3)n2)cc1 | 0.84 µM
60 | Oc1cccc(-c2cc(-c3ccccn3)cc(-c3ccccc3O)n2)c1 | > 50 µM

Tested on: T47D
Assay: Cytotoxicity against human T47D cells measured on day 4 by CCK8 assay
Type: functional, cell-based
Details: 96 h
Outline: as §3

Row | Compound | IC50
61 | Oc1ccc(-c2cc(-c3ccco3)cc(-c3ccc(O)cc3)n2)cc1 | 21.1 µM
62 | Oc1ccc(-c2cc(-c3cccs3)cc(-c3cccc(O)c3)n2)cc1 | 0.78 µM
63 | Oc1ccc(-c2cc(-c3ccco3)cc(-c3ccccc3O)n2)cc1 | > 50 µM
64 | Oc1ccc(-c2cc(-c3cccs3)cc(-c3ccccc3O)n2)cc1 | > 50 µM
65 | Oc1ccc(-c2cc(-c3ccoc3)cc(-c3cccc(O)c3)n2)cc1 | 2.61 µM
66 | Oc1cccc(-c2cc(-c3cccnc3)cc(-c3ccccc3O)n2)c1 | 6.23 µM
67 | Oc1ccc(-c2cc(-c3ccoc3)cc(-c3ccccc3O)n2)cc1 | > 50 µM
68 | Oc1cccc(-c2cc(-c3ccco3)cc(-c3cccc(O)c3)n2)c1 | 3.52 µM
69 | Oc1ccc(-c2cc(-c3ccco3)cc(-c3cccc(O)c3)n2)cc1 | 1.28 µM
70 | Oc1cccc(-c2cc(-c3ccccn3)cc(-c3ccccc3O)n2)c1 | 2.56 µM

Tested on: HeLa
Assay: Cytotoxicity against human HeLa cells measured on day 4 by CCK8 assay
Type: functional, cell-based
Details: 96 h
Outline: as §3

Row | Compound | IC50
71 | Oc1ccc(-c2cc(-c3ccco3)cc(-c3ccc(O)cc3)n2)cc1 | > 50 µM
72 | Oc1ccc(-c2cc(-c3cccs3)cc(-c3cccc(O)c3)n2)cc1 | 4.14 µM
73 | Oc1ccc(-c2cc(-c3ccco3)cc(-c3ccccc3O)n2)cc1 | > 50 µM
74 | Oc1ccc(-c2cc(-c3cccs3)cc(-c3ccccc3O)n2)cc1 | > 50 µM
75 | Oc1ccc(-c2cc(-c3ccoc3)cc(-c3cccc(O)c3)n2)cc1 | 3.31 µM
76 | Oc1cccc(-c2cc(-c3cccnc3)cc(-c3ccccc3O)n2)c1 | 7.53 µM
77 | Oc1ccc(-c2cc(-c3ccoc3)cc(-c3ccccc3O)n2)cc1 | > 50 µM
78 | Oc1cccc(-c2cc(-c3ccco3)cc(-c3cccc(O)c3)n2)c1 | 5.99 µM
79 | Oc1ccc(-c2cc(-c3ccco3)cc(-c3cccc(O)c3)n2)cc1 | 5.17 µM
80 | Oc1cccc(-c2cc(-c3ccccn3)cc(-c3ccccc3O)n2)c1 | 2.02 µM
